Assay results: ChEMBL document CHEMBL3804764, “Synthesis and biological characterization of 3-(imidazol-1-ylmethyl)piperidine sulfonamides as aromatase inhibitors” (Bioorg Med Chem Lett, 2016)

Biological target: T1, Aromatase (Homo sapiens, UniProt P11511)
T1 sequence (P11511 whole entry): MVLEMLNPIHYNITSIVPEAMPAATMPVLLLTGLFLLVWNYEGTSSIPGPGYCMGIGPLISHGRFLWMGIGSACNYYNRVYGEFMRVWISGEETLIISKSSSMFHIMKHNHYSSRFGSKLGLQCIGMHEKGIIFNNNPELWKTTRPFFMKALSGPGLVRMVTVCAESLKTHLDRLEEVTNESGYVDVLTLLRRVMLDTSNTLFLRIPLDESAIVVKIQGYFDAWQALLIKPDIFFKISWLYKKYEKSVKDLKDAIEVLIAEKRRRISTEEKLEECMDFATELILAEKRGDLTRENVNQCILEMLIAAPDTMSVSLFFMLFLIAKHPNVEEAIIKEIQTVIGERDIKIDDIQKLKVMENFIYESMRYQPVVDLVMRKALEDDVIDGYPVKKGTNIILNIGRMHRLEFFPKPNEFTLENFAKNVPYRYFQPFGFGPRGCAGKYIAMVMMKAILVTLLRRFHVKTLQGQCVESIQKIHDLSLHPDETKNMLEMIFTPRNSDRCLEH
Assay: Inhibition of recombinant human aromatase using 7-methoxy-4-trifluoromethyl coumarin as substrate measured at […] conditions by fluorescence analysis
Summary of the method: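 Semiautomated high-throughput fluorometric screen with recombinant human aromatase and 7-methoxy-4-trifluoromethyl coumarin (MFC) substrate. Inhibition read as reduced fluorescence from MFC conversion. Blank values subtracted from sample wells to give net signal. Activity normalized to no-inhibitor wells. Duplicate assays. Racemic compounds tested.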

IC50 [nM]	Compound
53	COC(=O)c1ccccc1S(=O)(=O)N1CCCC(Cn2ccnc2)C1 (configuration not stated)
9	O=[N+]([O-])c1cccc(Cl)c1Oc1cccc(S(=O)(=O)N2CCCC(Cn3ccnc3)C2)c1 (configuration not stated)
79	N#Cc1ccc(S(=O)(=O)N2CCCC(Cn3ccnc3)C2)c(Cl)c1 (configuration not stated)
46	O=S(=O)(c1ccc(F)c(F)c1F)N1CCCC(Cn2ccnc2)C1 (configuration not stated)
43	O=S(=O)(c1ccc(F)c(F)c1)N1CCCC(Cn2ccnc2)C1 (configuration not stated)
48	CS(=O)(=O)c1ccc(S(=O)(=O)N2CCCC(Cn3ccnc3)C2)cc1 (configuration not stated)
45	COc1c(C)cc(S(=O)(=O)N2CCCC(Cn3ccnc3)C2)c(C)c1C (configuration not stated)
14	COc1ccc(S(=O)(=O)N2CCCC(Cn3ccnc3)C2)cc1F (configuration not stated)
51	O=S(=O)(c1ccc(F)cc1)N1CCCC(Cn2ccnc2)C1 (configuration not stated)
22	O=S(=O)(c1ccc(OC2CCCC2)c(F)c1)N1CCCC(Cn2ccnc2)C1 (configuration not stated)
9	COc1ccc(S(=O)(=O)N2CCCC(Cn3ccnc3)C2)cc1C(C)(C)C (configuration not stated)
13	O=S(=O)(c1ccc2c(c1)OCCO2)N1CCCC(Cn2ccnc2)C1 (configuration not stated)
129	COc1cc([N+](=O)[O-])ccc1S(=O)(=O)N1CCCC(Cn2ccnc2)C1 (configuration not stated)
21	COc1c(C)cc(S(=O)(=O)N2CCCC(Cn3ccnc3)C2)cc1C (configuration not stated)
36	N#Cc1ccc(S(=O)(=O)N2CCCC(Cn3ccnc3)C2)cc1 (configuration not stated)
14	O=S(=O)(c1ccc(F)c(Cl)c1)N1CCCC(Cn2ccnc2)C1 (configuration not stated)
54	O=S(=O)(c1cccc2nsnc12)N1CCCC(Cn2ccnc2)C1 (configuration not stated)
7	O=S(=O)(c1ccc2nsnc2c1)N1CCCC(Cn2ccnc2)C1 (configuration not stated)
131	COc1ccc(S(=O)(=O)N2CCCC(Cn3ccnc3)C2)c(OC)c1 (configuration not stated)
339	O=C(O)c1cc(S(=O)(=O)N2CCCC(Cn3ccnc3)C2)ccc1O (configuration not stated)
42	COc1ccc(S(=O)(=O)N2CCCC(Cn3ccnc3)C2)cc1OC (configuration not stated)
6	COc1ccc(S(=O)(=O)N2CCCC(Cn3ccnc3)C2)cc1Br (configuration not stated)
59	COc1ccc(S(=O)(=O)N2CCCC(Cn3ccnc3)C2)c(C)c1C (configuration not stated)
16	O=[N+]([O-])c1ccc(S(=O)(=O)N2CCCC(Cn3ccnc3)C2)cc1C(F)(F)F (configuration not stated)
48	Cc1cc(F)ccc1S(=O)(=O)N1CCCC(Cn2ccnc2)C1 (configuration not stated)
14	O=S(=O)(c1ccc(OC2CCCC2)cc1)N1CCCC(Cn2ccnc2)C1 (configuration not stated)
24	Cc1cc(S(=O)(=O)N2CCCC(Cn3ccnc3)C2)ccc1F (configuration not stated)
